Converted amounts (≈) assume the structure as drawn. One block for each compound: values may come before it.
How the values were obtained:
[1] = biological target: Adenosine receptors; A1 & A2b (Homo sapiens) (UniProt P30542+P29275); test: Selectivity for human adenosine A1 receptor over adenosine A2B receptor; assay type: protein assay
[2] = biological target: Adenosine receptors; A1 & A2a (Homo sapiens) (UniProt P30542+P29274); test: Selectivity for human adenosine A1 receptor over adenosine A2A receptor; assay type: protein assay
Sequence of Adenosine receptors; A1 & A2a (Homo sapiens) (P29274 whole entry, looked up, one chain of several): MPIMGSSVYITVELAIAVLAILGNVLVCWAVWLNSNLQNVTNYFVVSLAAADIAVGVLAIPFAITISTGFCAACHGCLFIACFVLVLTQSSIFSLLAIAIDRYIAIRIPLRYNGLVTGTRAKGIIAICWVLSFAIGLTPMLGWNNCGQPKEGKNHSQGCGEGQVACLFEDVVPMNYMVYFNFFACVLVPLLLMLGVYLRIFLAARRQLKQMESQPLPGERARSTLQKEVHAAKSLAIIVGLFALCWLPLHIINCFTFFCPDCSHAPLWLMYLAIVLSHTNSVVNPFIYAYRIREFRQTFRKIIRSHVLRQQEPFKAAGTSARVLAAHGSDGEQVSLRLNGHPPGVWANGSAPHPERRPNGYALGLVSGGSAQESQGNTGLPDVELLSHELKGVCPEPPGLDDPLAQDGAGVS

[3] = biological target: T1, Adenosine receptor A1 (Rattus norvegicus, UniProt P25099); test: Intrinsic activity at adenosine A1 receptor assessed as blockade of CPA in isolated spontaneously beating rat atria; assay type: functional; conditions: read-out: pA2 (converted)
T1 sequence (P25099 whole entry): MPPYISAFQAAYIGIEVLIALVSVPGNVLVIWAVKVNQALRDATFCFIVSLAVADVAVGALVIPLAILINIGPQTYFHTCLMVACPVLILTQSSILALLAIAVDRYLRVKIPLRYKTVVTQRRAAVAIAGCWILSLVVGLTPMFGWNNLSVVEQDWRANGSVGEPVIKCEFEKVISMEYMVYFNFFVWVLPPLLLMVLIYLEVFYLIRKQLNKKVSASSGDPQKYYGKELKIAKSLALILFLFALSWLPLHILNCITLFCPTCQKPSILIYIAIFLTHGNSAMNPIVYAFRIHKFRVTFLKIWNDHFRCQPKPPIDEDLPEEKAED

[4] = biological target: T2, Adenosine receptor A2b (Homo sapiens, UniProt P29275); test: Displacement of [125I]3-(4-aminobenzyl)-8-phenyloxyacetate-1-propyl-xanthine from human adenosine A2B receptor
T2 sequence (P29275 whole entry): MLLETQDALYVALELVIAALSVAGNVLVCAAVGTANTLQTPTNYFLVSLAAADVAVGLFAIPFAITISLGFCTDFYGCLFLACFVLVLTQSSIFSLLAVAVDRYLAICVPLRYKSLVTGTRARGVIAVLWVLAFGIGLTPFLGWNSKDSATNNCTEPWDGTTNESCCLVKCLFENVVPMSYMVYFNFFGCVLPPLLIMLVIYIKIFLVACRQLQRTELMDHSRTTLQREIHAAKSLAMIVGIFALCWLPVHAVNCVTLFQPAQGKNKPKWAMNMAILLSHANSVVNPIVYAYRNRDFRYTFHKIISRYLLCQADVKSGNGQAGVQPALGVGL

[5] = biological target: T3, Adenosine receptor A3 (Homo sapiens, UniProt P0DMS8); test: Displacement of [125I]ABA from human adenosine A3 receptor
T3 sequence (P0DMS8 whole entry): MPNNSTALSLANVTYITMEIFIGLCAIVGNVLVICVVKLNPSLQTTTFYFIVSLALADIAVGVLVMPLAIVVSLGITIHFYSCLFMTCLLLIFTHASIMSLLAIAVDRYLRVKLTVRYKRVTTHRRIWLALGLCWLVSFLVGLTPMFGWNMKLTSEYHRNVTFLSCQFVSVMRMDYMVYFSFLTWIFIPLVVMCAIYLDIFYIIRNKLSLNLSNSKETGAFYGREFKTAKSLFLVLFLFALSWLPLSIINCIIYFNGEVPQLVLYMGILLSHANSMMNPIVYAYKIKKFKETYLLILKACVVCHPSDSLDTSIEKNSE

[6] = biological target: Adenosine receptor A2a (Homo sapiens, UniProt P29274); test: Displacement of [125I]ZM-241385 from human adenosine A2A receptor
Sequence of Adenosine receptor A2a (P29274 whole entry): as the sequence (P29274 whole entry, looked up, one chain of several) above

[7] = biological target: T1, Adenosine receptor A1; test: Displacement of [3H]DPCPX from adenosine A1 receptor in rat cerebral cortex; assay type: tissue-based
Outline: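 Rat brain membranes (cerebral cortex for A1, striatum for A2A) homogenized in 10 mM EDTA/10 mM Na-HEPES pH 7.4 with protease inhibitors, washed, stored at -80 °C. 40-70 µg protein incubated in triplicate with radioligand plus seven competitor concentrations in HEPES/EDTA buffer with 2 units/mL adenosine deaminase, 2.5 h, 21 °C. A1: [3H]DPCPX 2 nM, nonspecific with 10 µM NECA; A2A: [3H]ZM241385 0.5-1.2 nM, nonspecific with 10 µM XAC. GF/C filtration; single-site fit, Cheng-Prusoff Ki.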

[8] = test system: Rattus norvegicus; test: Sodium excretion level in po dosed rat diuresis model; assay type: ADME, organism-based
Outline: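 Rats held in metabolic cages and dosed by gavage as 0.5% cmc suspension at several doses; urine collected for 4 h and sodium excretion (UNaV) measured.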

[9] = test system: Rattus norvegicus; test: Volume of distribution in rat at 1 mg/kg, po; assay type: ADME, organism-based; design: dose 1 mg/kg, route oral; conditions: in vivo
Outline: (§1)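 Rats given 1 mg/kg orally and intravenously to obtain pharmacokinetic parameters.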

[10] = Clearance in rat at 1 mg/kg, po; assay type: ADME, organism-based; design: dose 1 mg/kg, route oral; conditions: in vivo; outline: as §1
[11] = Oral bioavailability in rat at 1 mg/kg, iv and po; assay type: ADME, organism-based; conditions: in vivo; outline: as §1
[12] = Half life in rat 1 mg/kg, po; assay type: ADME, organism-based; design: dose 1 mg/kg, route oral; conditions: in vivo; outline: as §1
[13] = (§2) AUC(last) in rat at 1 mg/kg, po; assay type: ADME, organism-based, Plasma; design: time 0 - last, dose 1 mg/kg, route oral; conditions: plasma; outline: as §1
[14] = biological target: Adenosine receptor A2a (Rattus norvegicus) (UniProt P30543); test: Displacement of [3H]ZM-241385 from adenosine A2A receptor in rat striatal membrane at 10 uM relative to control; assay type: cell membranes; conditions: Striatum
Sequence of Adenosine receptor A2a (Rattus norvegicus) (P30543 whole entry): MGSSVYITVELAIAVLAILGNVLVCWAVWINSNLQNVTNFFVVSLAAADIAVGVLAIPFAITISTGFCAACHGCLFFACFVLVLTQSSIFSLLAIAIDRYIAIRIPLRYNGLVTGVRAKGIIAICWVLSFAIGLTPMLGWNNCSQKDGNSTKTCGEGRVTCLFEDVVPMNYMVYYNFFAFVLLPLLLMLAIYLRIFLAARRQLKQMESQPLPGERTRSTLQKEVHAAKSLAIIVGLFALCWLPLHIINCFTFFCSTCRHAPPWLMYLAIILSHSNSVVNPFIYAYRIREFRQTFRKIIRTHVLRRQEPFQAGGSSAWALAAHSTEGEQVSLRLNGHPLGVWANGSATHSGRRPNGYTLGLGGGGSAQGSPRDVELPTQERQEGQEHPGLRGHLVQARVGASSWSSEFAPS

[15] = biological target: T4, Adenosine receptor A1 (Homo sapiens, UniProt P30542); test: Displacement of [125I]ABA from human adenosine A1 receptor
T4 sequence (P30542 whole entry): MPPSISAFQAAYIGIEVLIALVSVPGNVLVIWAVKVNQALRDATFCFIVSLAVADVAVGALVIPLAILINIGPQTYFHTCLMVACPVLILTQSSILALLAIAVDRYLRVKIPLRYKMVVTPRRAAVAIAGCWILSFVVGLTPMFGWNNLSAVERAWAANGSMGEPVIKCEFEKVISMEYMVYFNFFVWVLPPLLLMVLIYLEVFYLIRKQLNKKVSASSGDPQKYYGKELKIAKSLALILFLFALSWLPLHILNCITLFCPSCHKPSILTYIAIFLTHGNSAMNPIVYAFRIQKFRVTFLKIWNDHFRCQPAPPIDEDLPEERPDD

[16] = Aqueous solubility of the compound; assay type: physicochemical
[17] = test system: Rattus norvegicus; test: as §2; assay type: ADME, organism-based, Plasma; design: time 0 - last, dose 1 mg/kg, route oral; conditions: in vivo; outline: as §1

- Ratio Ki [1]: 26
- Ratio Ki [2]: 200
SMILES: CCCN1C(=O)N2C[C@@H](CC)N=C2c2[nH]c(C34CCC(O)(CC3)CC4)nc21

- Kb [3]: 0.158 nM
- Ki [4]: 90 nM
- Ki [5]: > 10000 nM
- Ki [6]: 6400 nM
- Ki [7]: 1 nM
SMILES: CCCn1c(=O)c2[nH]c(C34CCC(CCC(=O)O)(CC3)CC4)nc2n(CCC)c1=O [TONAPOFYLLINE]

- Vdss [9]: 1.7 L/kg
- CL/F [10]: 21 mL/min/kg
- bioavailability [11]: 54%
- half-life [12]: 2.9 h
- AUC(0-t) [13]: 810 ng·h/mL
SMILES: CCCN1C(=O)N2C[C@@H](C(C)C)N=C2c2[nH]c(C34CCC(O)(CC3)CC4)nc21.Cl
- ED50 [8]: 0.01 mg/kg

- Ratio Ki [1]: 57
- Ratio Ki [2]: 46
SMILES: CCCN1C(=O)N2C[C@@H](C(C)C)N=C2c2[nH]c(C34CCC(O)(CC3)CC4)nc21

- Activity [14]: 80%
- Ki [7]: > 250 nM
SMILES: CCCN1C(=O)N2C[C@H](CC)N=C2c2[nH]c(C34CCC(C(=O)O)(CC3)CC4)nc21

- Ki [15]: 2 nM
- Ki [4]: 430 nM
- solubility [16]: 100 µg/mL (≈ 277 µM)
- Ki [5]: > 1000 nM
- Ki [6]: 550 nM
- Ki [7]: 0.6 nM
SMILES: CCCn1c(=O)c2[nH]c(C34CCC(O)(CC3)CC4)nc2n(CCC)c1=O

- Ki [15]: 45 nM
- Ki [4]: 3100 nM
- Ki [5]: > 10000 nM
- Ki [6]: 18000 nM
SMILES: CCCN1C(=O)N2C[C@@H](C(C)C)N=C2c2[nH]c(C34CCC(CCC(=O)O)(CC3)CC4)nc21

- Activity [14]: 97%
- Ki [7]: 170 nM
SMILES: CCCN1C(=O)N2C[C@@H](CC(C)C)N=C2c2[nH]c(C34CCC(O)(CC3)CC4)nc21

- Ki [7]: 51 nM
SMILES: CCCN1C(=O)N2C(=NC[C@H]2C)c2[nH]c(C34CCC(O)(CC3)CC4)nc21

- Ratio Ki [1]: 215
- Ratio Ki [2]: 275
SMILES: CCCn1c(=O)c2nc(C34CCC(O)(CC3)CC4)[nH]c2n(CCC)c1=O

- Activity [14]: 90%
SMILES: CCC[C@@H]1CN2C(=O)N(CCC)c3[nH]c(C45CCC(O)(CC4)CC5)nc3C2=N1

- Activity [14]: 84%
SMILES: CCCN1C(=O)N2C[C@@H](Cc3ccccc3)N=C2c2[nH]c(C34CCC(O)(CC3)CC4)nc21

- Ratio Ki [1]: 54
- Ki [15]: 35 nM
- Ki [4]: 1900 nM
- Ki [5]: > 10000 nM
- Ki [6]: > 10000 nM
- Ratio Ki [2]: > 280
- Activity [14]: 83%
SMILES: CCCN1C(=O)N2C[C@@H](CC)N=C2c2[nH]c(C34CCC(CCC(=O)O)(CC3)CC4)nc21

- Vdss [9]: 0.9 L/kg
- bioavailability [11]: 77%
- half-life [12]: 3.1 h
- AUC [17]: 2600 ng·h/mL
SMILES: CCCN1C(=O)N2C[C@@H](C(C)C)N=C2c2[nH]c(C34CCC(CCC(=O)O)(CC3)CC4)nc21.Cl
- ED50 [8]: 0.01 mg/kg

Source: ChEMBL document CHEMBL1137356, “Tricyclic imidazoline derivatives as potent and selective adenosine A1 receptor antagonists” (J Med Chem, 2006)
